According to ChEMBL document CHEMBL1123632, “Cardiotonic agents. 7. Inhibition of separated forms of cyclic nucleotide phosphodiesterase from guinea pig cardiac muscle by 4,5-dihydro-6-[4-(1H-imidazol-1-yl)phenyl]-3(2H)-pyridazinones and related compounds. Structure-activity relationships and correlation with in vivo positive inotropic …” (J Med Chem, 1987):
Where “and” joins values, the source holds several entries; their conditions need not be identical. Identical values can stand only once.

Tests used:
[1] = target: T1, Phosphodiesterase 1 (Homo sapiens, UniProt P54750+Q01064+Q14123); test: Inhibitory concentration against cAMP PDE I enzyme in guinea pig; format: protein assay, Cavia porcellus; conditions: target entry is the homologue from another species
[2] = target: T1, Phosphodiesterase 1; test: Inhibitory concentration against cGMP PDE I enzyme in guinea pig; format: protein assay, Cavia porcellus; conditions: target entry is the homologue from another species
[3] = target: T2, cGMP-dependent 3',5'-cyclic phosphodiesterase (Homo sapiens, UniProt O00408); test: Inhibitory concentration against cAMP PDE II enzyme in guinea pig; parameters: species or system Cavia porcellus; conditions: target entry is the homologue from another species
T2 sequence (O00408 whole entry): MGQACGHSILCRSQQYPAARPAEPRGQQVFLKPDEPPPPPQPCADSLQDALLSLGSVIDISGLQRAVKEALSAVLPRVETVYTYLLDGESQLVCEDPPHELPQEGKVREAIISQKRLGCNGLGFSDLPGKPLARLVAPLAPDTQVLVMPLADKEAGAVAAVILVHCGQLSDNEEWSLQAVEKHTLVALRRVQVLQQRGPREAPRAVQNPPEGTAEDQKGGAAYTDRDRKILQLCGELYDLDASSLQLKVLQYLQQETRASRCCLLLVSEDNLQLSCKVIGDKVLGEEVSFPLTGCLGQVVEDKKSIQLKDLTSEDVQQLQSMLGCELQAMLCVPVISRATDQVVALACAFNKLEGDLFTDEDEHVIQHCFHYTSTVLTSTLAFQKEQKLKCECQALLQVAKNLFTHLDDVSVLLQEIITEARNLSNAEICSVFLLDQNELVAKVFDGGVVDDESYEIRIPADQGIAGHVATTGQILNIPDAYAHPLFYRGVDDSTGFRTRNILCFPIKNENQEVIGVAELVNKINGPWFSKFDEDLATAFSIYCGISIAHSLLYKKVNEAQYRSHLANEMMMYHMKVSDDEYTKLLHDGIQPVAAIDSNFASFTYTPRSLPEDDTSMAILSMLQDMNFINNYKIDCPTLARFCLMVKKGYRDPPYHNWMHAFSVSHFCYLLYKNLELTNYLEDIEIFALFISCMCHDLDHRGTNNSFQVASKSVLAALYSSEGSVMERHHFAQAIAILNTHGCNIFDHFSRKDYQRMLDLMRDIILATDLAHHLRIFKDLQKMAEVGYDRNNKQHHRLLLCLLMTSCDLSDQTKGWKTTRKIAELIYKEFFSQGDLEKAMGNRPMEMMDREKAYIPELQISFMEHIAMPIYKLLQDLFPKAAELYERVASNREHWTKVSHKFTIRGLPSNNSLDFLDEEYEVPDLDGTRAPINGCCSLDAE

[4] = target: PDE I (Cavia porcellus); test: Inhibitory concentration against cGMP PDE I enzyme in guinea pig
[5] = target: T3, Phosphodiesterase 3 (Homo sapiens, UniProt Q14432+Q13370); test: Inhibitory concentration against cAMP PDE III enzyme in guinea pig; format: protein assay, Cavia porcellus; conditions: target entry is the homologue from another species
[6] = target: T1, Phosphodiesterase 1; test: Inhibition of cAMP PDE I enzyme in guinea pig at 1E-4M concentration.; format: protein assay; conditions: Cavia porcellus; target entry is the homologue from another species
[7] = target: T3, Phosphodiesterase 3; test: Inhibition of cAMP PDE III enzyme in guinea pig at 1E-5M concentration; format: protein assay; conditions: Cavia porcellus; target entry is the homologue from another species
[8] = target: T1, Phosphodiesterase 1; test: Inhibition of cGMP PDE I enzyme in guinea pig at 1E-4M concentration; format: protein assay; conditions: Cavia porcellus; target entry is the homologue from another species
[9] = Ratio of IC50 values for PDE III and PDE II.
[10] = species: Canis familiaris; test: Effective dose required to increase myocardial contractility in dog.; format: functional; conditions: Canis lupus familiaris, Myocardium
Summary of the method: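 Anesthetized mongrel dogs (either sex): pentobarbital 35 mg/kg iv, then 5 mg kg⁻¹ h⁻¹ infusion. After 30-min control, compound in saline or dilute HCl/NaOH diluted with saline given iv over 1 min, cumulative half-log doses (typically four to six), 10–30 min apart.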

[11] = target: T1, Phosphodiesterase 1; test: Inhibition of cAMP PDE I enzyme in guinea pig at 1E-5M concentration; format: protein assay; conditions: Cavia porcellus; target entry is the homologue from another species
[12] = target: T1, Phosphodiesterase 1; test: Inhibition of cGMP PDE I enzyme in guinea pig at 1E-5M concentration; format: protein assay; conditions: Cavia porcellus; target entry is the homologue from another species
[13] = target: T3, Phosphodiesterase 3; test: Inhibition of cAMP PDE III enzyme in guinea pig at 1E-4M concentration.; format: protein assay; conditions: Cavia porcellus; target entry is the homologue from another species
[14] = target: T2, cGMP-dependent 3',5'-cyclic phosphodiesterase; test: Inhibition of cGMP PDE II enzyme in guinea pig at 1E-4M concentration; conditions: Cavia porcellus; target entry is the homologue from another species
[15] = target: T2, cGMP-dependent 3',5'-cyclic phosphodiesterase; test: Inhibition of cAMP PDE II enzyme in guinea pig at 1E-5M concentration; conditions: Cavia porcellus; target entry is the homologue from another species
[16] = target: PDE I (Cavia porcellus); test: Inhibitory concentration against cAMP PDE I enzyme in guinea pig
[17] = tested on: PDE II (Cavia porcellus); test: Inhibition of cAMP PDE II enzyme in guinea pig at 1E-4M concentration.
[18] = target: T2, cGMP-dependent 3',5'-cyclic phosphodiesterase; test: Inhibitory concentration against cGMP PDE II enzyme in guinea pig; parameters: species or system Cavia porcellus; conditions: target entry is the homologue from another species
[19] = target: T2, cGMP-dependent 3',5'-cyclic phosphodiesterase; test: Inhibition of cGMP PDE II enzyme in guinea pig at 1E-5M concentration; conditions: Cavia porcellus; target entry is the homologue from another species
[20] = Ratio of IC50 values for PDE III and PDE I.
[21] = target: T2, cGMP-dependent 3',5'-cyclic phosphodiesterase; test: Inhibition of cGMP PDE II enzyme in guinea pig at 10e-4 M; conditions: Cavia porcellus, target entry is the homologue from another species
[22] = target: T2, cGMP-dependent 3',5'-cyclic phosphodiesterase; test: Inhibition of cAMP PDE II enzyme in guinea pig at 1E-4M; conditions: Cavia porcellus; target entry is the homologue from another species
[23] = target: T2, cGMP-dependent 3',5'-cyclic phosphodiesterase; test: Inhibition of cGMP PDE II enzyme in guinea pig at 1E-4M; conditions: Cavia porcellus; target entry is the homologue from another species
[24] = target: T1, Phosphodiesterase 1; test: Inhibition of cGMP PDE I enzyme in guinea pig at 1E-4M; format: protein assay; conditions: Cavia porcellus; target entry is the homologue from another species
[25] = target: T1, Phosphodiesterase 1; test: Inhibition of cAMP PDE I enzyme in guinea pig at 1E-4M; format: protein assay; conditions: Cavia porcellus; target entry is the homologue from another species
[26] = target: T3, Phosphodiesterase 3; test: Inhibition of cAMP PDE III enzyme in guinea pig at 1E-4M; format: protein assay; conditions: Cavia porcellus; target entry is the homologue from another species

Nc1cc(-c2ccncc2)c[nH]c1=O [INAMRINONE]
IC50 [1]: > 1000 µM | IC50 [2]: > 1000 µM | IC50 [3]: 720 µM and 580 µM

CN1N=C(c2ccc(-n3ccnc3)cc2)CCC1=O
IC50 [4]: > 1000 µM | IC50 [5]: 110 µM | inhibition [6]: 22% | inhibition [7]: 13% | inhibition [8]: 26% | Ratio [9]: 297 | ED50 [10]: 1 mg/kg | inhibition [11]: 1% | inhibition [12]: 3% | inhibition [13]: 47% | inhibition [14]: 32% | inhibition [15]: 5% | IC50 [16]: > 1000 µM | inhibition [17]: 33% | IC50 [18]: 280 µM | inhibition [19]: 1% | IC50 [3]: 370 µM

CC1CC(=O)NN=C1c1ccc(-n2cnc3c2CCCC3)cc1 (centres undefined) [TETRAHYDROBENXIMIDAZOLE]
IC50 [4]: 85 µM | IC50 [5]: 0.15 µM | inhibition [6]: 57% | inhibition [7]: 64% | inhibition [8]: 54% | Ratio [20]: 2 | Ratio [9]: 3.2 | ED50 [10]: 0.025 mg/kg | inhibition [11]: 13% | inhibition [12]: 17% | inhibition [13]: 90% | inhibition [14]: 68% | inhibition [15]: 21% | IC50 [16]: 75 µM | inhibition [17]: 65% | IC50 [18]: 43 µM | inhibition [19]: 21% | IC50 [3]: 46 µM

CCC1CC(=O)NN=C1c1ccc(-n2ccnc2)cc1 (centres undefined)
IC50 [4]: > 1000 µM | IC50 [5]: 74 µM | inhibition [6]: 2% | inhibition [7]: 18% | inhibition [8]: 8% | Ratio [9]: 740 | ED50 [10]: 1 mg/kg | inhibition [11]: 1% | inhibition [12]: 1% | inhibition [13]: 54% | inhibition [14]: 40% | inhibition [15]: 5% | IC50 [16]: > 1000 µM | inhibition [17]: 35% | IC50 [18]: 71 µM | inhibition [19]: 13% | IC50 [3]: 100 µM

Cc1nccn1-c1ccc(C2=NNC(=O)CC2)cc1
IC50 [4]: 530 µM | IC50 [5]: 2.3 µM | inhibition [6]: 16% | inhibition [7]: 57% | inhibition [8]: 18% | Ratio [20]: 2.9 | inhibition [21]: 22% | Ratio [9]: 5.4 | ED50 [10]: 0.3 mg/kg | inhibition [11]: 1% | inhibition [12]: 0% | inhibition [13]: 64% | inhibition [15]: 8% | IC50 [16]: 790 µM | inhibition [17]: 19% | IC50 [18]: 380 µM | inhibition [19]: 4% | IC50 [3]: 420 µM

Oc1ccc(-c2ccc(-n3ccnc3)cc2)nn1
IC50 [5]: 7.2 µM | inhibition [6]: 17% | inhibition [7]: 56% | inhibition [8]: 15% | IC50 [1]: 660 µM | ED50 [10]: 0.11 mg/kg | inhibition [11]: 4% | inhibition [12]: 6% | inhibition [13]: 80% | inhibition [14]: 27% | inhibition [19]: 11% | IC50 [2]: 580 µM

O=C1CCC(c2ccc(-n3ccnc3)cc2)=NN1 [IMAZODAN]
inhibition [6]: 8% | inhibition [7]: 57% | inhibition [8]: 10% | inhibition [22]: 17% | inhibition [23]: 20% | ED50 [10]: 0.045 mg/kg | inhibition [11]: 3% | inhibition [12]: 3% | inhibition [13]: 76% | inhibition [15]: 4% | inhibition [19]: 7%

CC1CC(O)=NN=C1c1ccc(-n2ccnc2)cc1 (centres undefined) [CI-930]
inhibition [7]: 69% | inhibition [24]: 12% | inhibition [22]: 18% | inhibition [23]: 23% | inhibition [25]: 9% | ED50 [10]: 0.013 mg/kg | inhibition [11]: 3% | inhibition [12]: 9% | inhibition [15]: 5% | inhibition [19]: 7%

O=C1CCC(c2cccc(-n3ccnc3)c2)=NN1
IC50 [4]: > 1000 µM | IC50 [5]: 40 µM | inhibition [6]: 9% | inhibition [7]: 28% | inhibition [8]: 8% | Ratio [20]: 43 | Ratio [9]: 121 | ED50 [10]: 0.3 mg/kg | inhibition [11]: 6% | inhibition [12]: 3% | inhibition [13]: 65% | inhibition [14]: 28% | inhibition [15]: 10% | IC50 [16]: 930 µM | inhibition [17]: 21% | IC50 [18]: 340 µM | inhibition [19]: 10% | IC50 [3]: 330 µM

O=C1CCC(c2ccc(-n3cnc4ccccc43)cc2)=NN1
IC50 [4]: 220 µM | IC50 [5]: 1.2 µM | inhibition [6]: 25% | inhibition [7]: 66% | inhibition [8]: 36% | Ratio [20]: 4.3 | Ratio [9]: 28.5 | ED50 [10]: 0.1 mg/kg | inhibition [11]: 9% | inhibition [12]: 9% | inhibition [13]: 88% | inhibition [14]: 70% | inhibition [15]: 24% | IC50 [16]: 280 µM | inhibition [17]: 67% | IC50 [18]: 34 µM | inhibition [19]: 24% | IC50 [3]: 42 µM

O=C1CCC(c2ccc(NC3=NCCO3)cc2)=NN1
inhibition [6]: 26% | inhibition [7]: 54% | inhibition [8]: 12% | inhibition [11]: 3% | inhibition [12]: 6% | inhibition [13]: 68% | inhibition [14]: 31% | inhibition [15]: 9% | inhibition [17]: 36% | inhibition [19]: 4%

CC1CC(c2ccc(-n3ccnc3)cc2)=NNC1=O (centres undefined)
IC50 [5]: 43 µM | inhibition [7]: 25% | inhibition [24]: 8% | inhibition [22]: 27% | IC50 [1]: > 1000 µM | inhibition [23]: 26% | inhibition [25]: 8% | inhibition [26]: 63% | ED50 [10]: 1 mg/kg | inhibition [11]: 0% | inhibition [12]: 2% | inhibition [15]: 15% | inhibition [19]: 7% | IC50 [2]: > 1000 µM

O=C1CCC(c2ccc(-n3cncn3)cc2)=NN1
inhibition [7]: 33% | inhibition [23]: 24% | inhibition [11]: 7% | inhibition [12]: 6% | inhibition [13]: 51% | inhibition [15]: 6% | inhibition [17]: 20% | inhibition [19]: 7%

O=C1CCC(c2ccc(-n3ccnc3)cc2)=NN1Cc1ccccc1
inhibition [6]: 39% | inhibition [7]: 47% | inhibition [8]: 33% | inhibition [11]: 1% | inhibition [12]: 13% | inhibition [13]: 79% | inhibition [14]: 70% | inhibition [15]: 22% | inhibition [17]: 70% | inhibition [19]: 18%
